This note sets out measurements from ChEMBL document CHEMBL3627703, “Synthetic, structural mimetics of the β-hairpin flap of HIV-1 protease inhibit enzyme function” (Bioorg Med Chem, 2015).

SMILES strings stand for the structures. Activity calls are given as the source filed them. The rule behind the calls is not given here.

For data set [1], the target named is Protease (Human immunodeficiency virus 1, UniProt Q9YQ12). In words: Inhibition of recombinant HIV-1 protease expressed in Escherichia coli using Arg-Glu (EDANS)-Ser-Gln-Asn-Tyr-Pro-Ile-Val-Gln Lys(DABCYL)-Arg as substrate by spectrofluorometric analysis. In short, it runs like this:
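Recombinant HIV-1 PR refolded from E. coli inclusion bodies, active concentration set by active-site titration, final 30–40 nM. Assay at 25 °C in 10 mM sodium acetate, 1 M NaCl, 2% DMSO, pH 5.0. Fluorogenic substrate at 16.7 μM, inhibitor 0–200 μM (20 mM DMSO stocks). Hydrolysis followed at excitation 340 / emission 490 nm. Ki from fitting to tight-binding competitive inhibition equations.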

The test system of data set [2] is MT4. The data set is described as follows: Cytotoxicity against human MT4 cells assessed as viable cells at 50 uM after 3 days by tryptan blue dye assay. Format: cell-based. Conditions: mt4, 72 h. The essentials:
(§1)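 MT-4 cells seeded at 2 × 10⁵ cells/ml in RPMI with 10% heat-inactivated FBS, carrying carrier alone or inhibitor at 10, 50 or 100 μM (0.25% DMSO final), 37 °C, 5% CO₂. Viable cells counted by trypan blue exclusion after three days; triplicate.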

Data set [3] relates to Human immunodeficiency virus 1. The data set is described as follows: Antiviral activity against HIV-1 infected in human TZM-bl cells assessed as inhibition of viral replication at 50 to 100 uM by luciferase reporter assay. The format is functional, organism-based. (In a reporter assay the amount or activity of a reporter protein is the signal.)
The subject of data set [4] is MT4. In words: Cytotoxicity against human MT4 cells assessed as viable cells at 100 uM after 3 days by tryptan blue dye assay. Format: cell-based. Particulars: mt4, 72 h. In short, it runs like this: as §1

Chain of Protease (Q9YQ12 whole entry): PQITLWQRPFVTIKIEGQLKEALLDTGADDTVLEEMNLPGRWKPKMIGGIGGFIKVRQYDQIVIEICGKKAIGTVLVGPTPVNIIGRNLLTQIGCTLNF

With `CC1=N[C@H](CC(C)C)C(=O)N(Cc2ccc(C3CCCCC3)cc2)c2cc(C(=O)OC(C)(C)C)ccc21`, the Ki (usually a dissociation constant, usually derived from enzyme kinetics or from competition with a known ligand) in data set [1] came out at 65 µM.

Take `CCC(C)[C@@H]1N=C(C)c2ccc(C(=O)O)cc2N(Cc2ccc(C3CCCCC3)cc2)C1=O` (single isomer, unassigned): the Ki in data set [1] is 53 µM.

Consider `CC1=N[C@H](CC(C)C)C(=O)N(Cc2ccc(C(C)(C)C)cc2)c2cc(C(=O)OC(C)(C)C)ccc21`, for which the Ki in data set [1] amounted to 147 µM.

Turning to `CCCCCCCCCCCCCCCCNC(=O)CN1C(=O)[C@@H](CC(C)C)N=C(C)c2ccc(C(=O)O)cc21`, in data set [1], the Ki was 11 µM. Further, the Activity entry in data set [2] and in data set [4] was “Toxic” each time. Besides, the inhibition entry in data set [3] was “Active”.

In the case of `CC1=N[C@H](CC(C)C)C(=O)N(CC(=O)N2CCN(C(=O)OCc3ccccc3)CC2)c2cc(C(=O)OC(C)(C)C)ccc21`, the Ki in data set [1] was over 200 µM.

Consider `CC1=NCC(=O)Nc2cc(C(=O)O)ccc21`, for which, in data set [1], the Ki turned out to be 199 µM.

Consider `CC1=N[C@H](CC(C)C)C(=O)N(CC(=O)N2CCN(C(=O)OCC3c4ccccc4-c4ccccc43)CC2)c2cc(C(=O)O)ccc21`, for which the Ki in data set [1] stood at 49 µM.

Take `CCC(C)[C@@H]1N=C(C)c2ccc(C(=O)OC(C)(C)C)cc2NC1=O` (single isomer, unassigned): the Ki in data set [1] is over 200 µM.

Turning to `CC1=N[C@H](Cc2ccccc2)C(=O)Nc2cc(C(=O)O)ccc21`, in data set [1], the Ki was over 200 µM.

Consider `CC1=N[C@@H](CC(C)C)C(=O)Nc2cc(C(=O)OC(C)(C)C)ccc21`, for which the Ki in data set [1] was found to be 193 µM.

For `CCCCCCNC(=O)CN1C(=O)[C@@H](CC(C)C)N=C(C)c2ccc(C(=O)O)cc21`, the Ki in data set [1] was determined as 75 µM.

Turning to `CC1=N[C@@H](CC(C)C)C(=O)N(Cc2ccc(C3CCCCC3)cc2)c2cc(C(=O)OC(C)(C)C)ccc21`, the Ki in data set [1] is 76 µM.

In the case of `CC1=N[C@H](CC(C)C)C(=O)N(Cc2ccc(-c3ccccc3)cc2)c2cc(C(=O)OC(C)(C)C)ccc21`, in data set [1], the Ki is 62 µM.

With `CC1=N[C@@H](C)C(=O)N(Cc2ccc(C3CCCCC3)cc2)c2cc(C(=O)OC(C)(C)C)ccc21`, the Ki in data set [1] turned out to be 88 µM.

`CC1=N[C@H](CC(C)C)C(=O)N(CC(C)C)c2cc(C(=O)O)ccc21`: the Ki in data set [1] is over 200 µM.

Take `CC1=NCC(=O)N(Cc2ccc(C3CCCCC3)cc2)c2cc(C(=O)O)ccc21`: in data set [1], the Ki worked out at 85 µM.

Take `CC1=N[C@@H](CC(C)C)C(=O)N(Cc2ccc(C3CCCCC3)cc2)c2cc(C(=O)O)ccc21`: in data set [1], the Ki worked out at 27 µM.

With `CCCCCCCCCCNC(=O)CN1C(=O)[C@@H](CC(C)C)N=C(C)c2ccc(C(=O)OC(C)(C)C)cc21`, in data set [1], the Ki is over 200 µM.

Turning to `CC1=N[C@H](CC(C)C)C(=O)Nc2cc(C(=O)O)ccc21`, in data set [1], the Ki was over 200 µM.

Take `CC1=N[C@@H](Cc2ccccc2)C(=O)N(Cc2ccc(C3CCCCC3)cc2)c2cc(C(=O)OC(C)(C)C)ccc21`: in data set [1], the Ki worked out at 54 µM.

Regarding `CC1=N[C@H](CC(C)C)C(=O)N(CC(=O)NCCc2ccccc2)c2cc(C(=O)O)ccc21`, the Ki in data set [1] is 75 µM.

Turning to `CCCCCCCCCCNC(=O)CN1C(=O)[C@@H](CC(C)C)N=C(C)c2ccc(C(=O)O)cc21`, the Ki in data set [1] was found to be 11 µM. Besides, the Activity result was “Non-toxic” in data set [2] and “Toxic” in data set [4]. For the same compound, the inhibition result in data set [3] was “Active”.

Take `CC1=N[C@H](CC(C)C)C(=O)N(CC(=O)N2CCN(C(=O)OCc3ccccc3)CC2)c2cc(C(=O)O)ccc21`: in data set [1], the Ki was 81 µM.

As to `CC1=N[C@H](CC(C)C)C(=O)N(Cc2ccc(C(C)(C)C)cc2)c2cc(C(=O)O)ccc21`, the Ki in data set [1] turned out to be 46 µM.

For `CCC(C)[C@@H]1N=C(C)c2ccc(C(=O)OC(C)(C)C)cc2N(Cc2ccc(C3CCCCC3)cc2)C1=O` (single isomer, unassigned), the Ki in data set [1] came to 108 µM.

Regarding `CC1=NCC(=O)N(Cc2ccc(C3CCCCC3)cc2)c2cc(C(=O)OC(C)(C)C)ccc21`, the Ki in data set [1] came to 169 µM.

On to `CC1=N[C@H](CC(C)C)C(=O)N(CC(C)C)c2cc(C(=O)OC(C)(C)C)ccc21`, for which the Ki in data set [1] stood at 89 µM.

As to `CC1=N[C@@H](Cc2ccccc2)C(=O)N(Cc2ccc(C3CCCCC3)cc2)c2cc(C(=O)O)ccc21`, in data set [1], the Ki turned out to be 47 µM.

For `CC1=N[C@@H](C)C(=O)Nc2cc(C(=O)OC(C)(C)C)ccc21`, in data set [1], the Ki is over 200 µM.

Turning to `CC1=N[C@H](CC(C)C)C(=O)N(Cc2ccncc2)c2cc(C(=O)O)ccc21`, the Ki in data set [1] is over 200 µM.

Take `CC1=N[C@H](Cc2ccccc2)C(=O)N(Cc2ccc(C3CCCCC3)cc2)c2cc(C(=O)OC(C)(C)C)ccc21`: the Ki in data set [1] is 131 µM.

Regarding `CC1=N[C@@H](CC(C)C)C(=O)Nc2cc(C(=O)O)ccc21`, in data set [1], the Ki was over 200 µM.

For `CC1=N[C@H](CC(C)C)C(=O)N(CC(=O)OC(C)(C)C)c2cc(C(=O)OC(C)(C)C)ccc21`, the Ki in data set [1] worked out at 119 µM.

For `CC1=N[C@H](CC(C)C)C(=O)N(Cc2ccccc2)c2cc(C(=O)OC(C)(C)C)ccc21`, the Ki in data set [1] is over 200 µM.

In the case of `CCC(C)[C@@H]1N=C(C)c2ccc(C(=O)O)cc2NC1=O` (single isomer, unassigned), in data set [1], the Ki came out at 158 µM.

Turning to `CC1=N[C@@H](C)C(=O)Nc2cc(C(=O)O)ccc21`, the Ki in data set [1] is over 200 µM.

As for `CC1=N[C@H](CC(C)C)C(=O)N(CC(=O)NCCc2ccccc2)c2cc(C(=O)OC(C)(C)C)ccc21`, the Ki in data set [1] worked out at 95 µM.

`CC1=N[C@H](CC(C)C)C(=O)N(CC(=O)N2CCNCC2)c2cc(C(=O)O)ccc21`: the Ki in data set [1] was over 200 µM.

With `CC1=N[C@H](CC(C)C)C(=O)N(Cc2ccccc2)c2cc(C(=O)O)ccc21`, the Ki in data set [1] was over 200 µM.

Take `CC1=N[C@H](CC(C)C)C(=O)N(CC(=O)N2CCN(C(=O)OC(C)(C)C)CC2)c2cc(C(=O)OC(C)(C)C)ccc21`: the Ki in data set [1] turned out to be 143 µM.

Consider `CC1=N[C@H](CC(C)C)C(=O)N(Cc2ccc(-c3ccccc3)cc2)c2cc(C(=O)O)ccc21`, for which, in data set [1], the Ki amounted to 21 µM. Besides, the Activity entry in data set [2] is recorded as “Non-toxic”; in data set [4] it was “Toxic”. Further, the inhibition entry in data set [3] is “Active”.

Consider `CC1=N[C@H](Cc2ccccc2)C(=O)N(Cc2ccc(C3CCCCC3)cc2)c2cc(C(=O)O)ccc21`, for which, in data set [1], the Ki came to 72 µM.

Regarding `CC(C)C[C@H]1N=C(c2ccccc2)c2ccc(C(=O)O)cc2N(Cc2ccc(C3CCCCC3)cc2)C1=O`, the Ki in data set [1] came out at 68 µM.

For the compound `CC1=N[C@H](CC(C)C)C(=O)N(CC(=O)O)c2cc(C(=O)O)ccc21`, the Ki in data set [1] is over 200 µM.

As for `CC1=N[C@H](CC(C)C)C(=O)Nc2cc(C(=O)OC(C)(C)C)ccc21`, the Ki in data set [1] is over 200 µM.

For the compound `CC1=N[C@H](Cc2ccccc2)C(=O)Nc2cc(C(=O)OC(C)(C)C)ccc21`, the Ki in data set [1] was determined as 88 µM.

On to `CC1=N[C@H](CC(C)C)C(=O)N(Cc2ccc(C3CCCCC3)cc2)c2cc(C(=O)O)ccc21`, for which the Ki in data set [1] was 19 µM. Further, the Activity entry is on record as “Non-toxic” in data set [2] and “Toxic” in data set [4]. In addition, in data set [3], the inhibition result was “Active”.

With `CC1=N[C@@H](C)C(=O)N(Cc2ccc(C3CCCCC3)cc2)c2cc(C(=O)O)ccc21`, the Ki in data set [1] is 56 µM.

On to `CC1=N[C@H](CC(C)C)C(=O)N(Cc2ccncc2)c2cc(C(=O)OC(C)(C)C)ccc21`, for which the Ki in data set [1] is over 200 µM.

As for `CC(C)C[C@H]1N=C(c2ccccc2)c2ccc(C(=O)OC(C)(C)C)cc2N(Cc2ccc(C3CCCCC3)cc2)C1=O`, the Ki in data set [1] amounted to 88 µM.

In the case of `CC1=N[C@H](CC(C)C)C(=O)N(CC(=O)N2CCN(C(=O)OCC3c4ccccc4-c4ccccc43)CC2)c2cc(C(=O)OC(C)(C)C)ccc21`, in data set [1], the Ki is over 200 µM.

As for `CCCCCCCCCCCCCCCCNC(=O)CN1C(=O)[C@@H](CC(C)C)N=C(C)c2ccc(C(=O)OC(C)(C)C)cc21`, in data set [1], the Ki amounted to 165 µM.

Regarding `CCCCCCNC(=O)CN1C(=O)[C@@H](CC(C)C)N=C(C)c2ccc(C(=O)OC(C)(C)C)cc21`, the Ki in data set [1] was over 200 µM.

Consider `CC1=NCC(=O)Nc2cc(C(=O)OC(C)(C)C)ccc21`, for which the Ki in data set [1] is over 200 µM.

As to `CC1=N[C@@H](Cc2ccccc2)C(=O)Nc2cc(C(=O)OC(C)(C)C)ccc21`, the Ki in data set [1] was found to be 64 µM.

For the compound `CC1=N[C@@H](Cc2ccccc2)C(=O)Nc2cc(C(=O)O)ccc21`, the Ki in data set [1] is over 200 µM.
